From ChEMBL document CHEMBL4033606, “Ulapualides C-E Isolated from a Hawaiian Hexabranchus sanguineus Egg Mass” (J Nat Prod, 2017)
Active and inactive are the calls of the source. The calls are words filed in the database; no cut-off is given here.

Tests used:
[1] = biological target: Beta-secretase 1 (Homo sapiens) (UniProt P56817); assay: Inhibition of BACE1 (unknown origin) up to 30 uM
A549 = assay: Cytotoxicity against human A549 cells incubated for 72 hrs by CyQuant NF cell proliferation assay; type: functional, cell-based; settings: A549, 72 h
In short: (§1)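 Cells seeded at 4,000 per well and treated 20 h later with serially diluted compounds for 72 h at 37 °C, 5% CO2. Medium containing penicillin 100 U/mL and streptomycin 100 μg/mL. Medium then replaced with CyQuant NF dye-binding solution for 60 min at 37 °C and fluorescence read on a plate reader. Triplicates in two independent trials. IC50 reported. In the second trial, sample concentration was set by colorimetry against a standard curve.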

MDA-MB-231 = assay: Cytotoxicity against human MDA-MB-231 cells incubated for 72 hrs by CyQuant NF cell proliferation assay; type: functional, cell-based; settings: MDA-MB-231, 72 h; in short: as §1
DU-145 = assay: Cytotoxicity against human DU145 cells incubated for 72 hrs by CyQuant NF cell proliferation assay; type: functional, cell-based; settings: DU-145, 72 h; in short: as §1

Chain of Beta-secretase 1 (Homo sapiens) (P56817 whole entry): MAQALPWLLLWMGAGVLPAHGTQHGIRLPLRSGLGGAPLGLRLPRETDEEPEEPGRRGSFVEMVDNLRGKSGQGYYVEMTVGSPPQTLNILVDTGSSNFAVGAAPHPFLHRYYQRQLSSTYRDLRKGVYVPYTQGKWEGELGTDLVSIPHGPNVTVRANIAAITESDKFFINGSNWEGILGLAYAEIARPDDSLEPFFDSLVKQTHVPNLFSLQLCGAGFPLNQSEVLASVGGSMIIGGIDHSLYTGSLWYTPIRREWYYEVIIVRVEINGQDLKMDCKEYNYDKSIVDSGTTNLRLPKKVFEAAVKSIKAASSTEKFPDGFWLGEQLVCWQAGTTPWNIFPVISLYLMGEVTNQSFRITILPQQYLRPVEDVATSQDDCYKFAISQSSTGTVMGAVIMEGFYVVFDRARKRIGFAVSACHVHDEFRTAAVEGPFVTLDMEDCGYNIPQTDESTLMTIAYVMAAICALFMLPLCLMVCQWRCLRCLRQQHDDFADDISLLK

SMILES	inhibition [1]	IC50 (A549)	IC50 (MDA-MB-231)	IC50 (DU-145)
COCC(OC)C(=O)OC(CCC(C)C(CC1OC(=O)CC(O)CCCC(=O)CC(C)c2coc(n2)-c2coc(n2)-c2coc(n2)/C=C/CC(OC)C1C)OC)C(C)C(OC(C)=O)C(C)/C=C/N(C)C=O (stereo unspecified)	inactive	260 to 330 nM	290 nM	280 to 340 nM
CO[C@H]1C/C=C/c2nc(co2)-c2nc(co2)-c2nc(co2)[C@@H](C)CC(=O)CCC[C@H](O)CC(=O)O[C@@H](C[C@H](OC)[C@@H](C)CCC(=O)[C@H](C)[C@H](OC(C)=O)[C@H](C)/C=C/N(C)C=O)[C@@H]1C	inactive	280 to 290 nM	230 to 250 nM	250 to 260 nM
COC(CC1OC(=O)CC(O)CCCC(=O)CC(C)c2coc(n2)-c2coc(n2)-c2coc(n2)/C=C/CC(OC)C1C)C(C)CCC(O)C(C)C(OC(C)=O)C(C)/C=C/N(C)C=O (stereo unspecified)	–	600 to 680 nM	580 to 760 nM	760 to 850 nM
